The values below come from PubChem BioAssay AID1235 (PCMD, 2008).

The whole screen tested about 62,000 compounds, of which about 50 (0.08%) were called active.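 Rule for the calls: active = inhibition above 30% in each of the two pooled mixtures holding the compound, so the lower value exceeds 30%; inactive = the rest.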 The list comes from a sample in which actives are over-represented; it also holds similar structures and randomly drawn compounds.

The assay can be described thus: alternative complement pathway inhibitors, primary screen, biochemical, ELISA, human serum, orthogonally pooled compounds (AID 1235).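 Note: 0% = serum in Mg-EGTA without compound and 100% = EDTA serum blank.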 The settings on record: LPS-coated ELISA, C3 deposition, tested in compound mixtures, at 5 µM, hits give high values. In short, it runs like this: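 Test system: human serum alternative complement pathway, C3 deposition on LPS-coated wells; also added: Plate-bound LPS; doses: 5 µM per compound in ten-compound mixtures; schedule: 1 h at 37 °C; detection: Anti-C3 ELISA, OD 450 nm; evaluation: percent inhibition of C3 deposition onto LPS; repeats: two pool placements per compound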
As for `COc1ccccc1CNC(=O)C1CCN(S(C)(=O)=O)CC1`, the inhibition was 35.9% (active).
The figure for `CC1CCc2c(sc(NC(=O)c3ccc(Cn4cc(Br)cn4)o3)c2C(N)=O)C1` (stereo unspecified) is 8.16% (inactive); for `O=C(c1cccc2ccccc12)N1CCN(c2ccccc2F)CC1` it is 18.4% (inactive); for `O=C(Cn1nc(Cc2cccnc2)c2ccccc2c1=O)NCC1COc2ccccc2O1` (stereo unspecified) it is 15.7% (inactive).
For `O=C(CSc1nc2cc3c(cc2c(=O)n1CCC1=CCCCC1)OCO3)NCc1ccco1`, the inhibition was 15.2% (inactive).
For `CCOc1ccc(CNC(=O)C2CC(=O)N(C3CCCC3)C2)cc1OC` (stereo unspecified), the inhibition was 18.4% (inactive).
The figure for `CC(C)(O)C#Cc1ccc(C(=O)N2CCC(C(N)=O)(N3CCCCC3)CC2)cc1` is 0.925% (inactive); for `O=S(=O)(c1ccc(Sc2nnc3ccccn23)nc1)N1CCOCC1` it is -7.45% (inactive); for `CCCSc1nc2c(c(=O)n(C)c(=O)n2C)n1Cc1ccc(C)cc1` it is -3.43% (inactive).
For the molecule `Cc1cc(C)nc(NC(=O)C(C)N2C(=O)c3ccccc3C2=O)n1` (stereo unspecified), the inhibition is 4.23% (inactive).
In the case of `CC(C)CCNC(=O)CN(C(=O)Cn1nnc(-c2ccc(F)cc2)n1)C1CCCC1`, the inhibition was 0.465% (inactive).
Turning to `O=C(CN1CCN(c2nc(-c3ccccc3)cs2)CC1)NCc1ccc2c(c1)OCO2`, the inhibition is 13.6% (inactive).
As to `O=C(Cn1cnc2c(nnn2-c2ccccc2)c1=O)N1CCC(Cc2ccccc2)CC1`, the inhibition was 12.9% (inactive).
`O=C(c1cc(-c2ccc(O)cc2)on1)N1CCCc2ccccc21`: the inhibition is 9.64% (inactive).
The figure for `CCNS(=O)(=O)c1ccc(NC(=O)Nc2cccc(C(F)(F)F)c2)cc1` is 12.9% (inactive).
Regarding `CCN(CC)S(=O)(=O)c1ccc2nc(CSc3nnnn3-c3ccc(O)cc3)[nH]c2c1`, the inhibition is -3.47% (inactive).
On to `C=CCN1C(=O)C(O)(CC(=O)c2ccc(Cl)cc2)c2ccccc21` (stereo unspecified), for which the inhibition is 8.76% (inactive).
The figure for `CN1C(C)(C)CC(NC(=O)CCC(=O)NC2CC(C)(C)N(C)C(C)(C)C2)CC1(C)C` is 9.95% (inactive); for `Cc1cccc(N=C2NC(=O)CS2)c1C` it is 4.01% (inactive).
For the molecule `O=C(NCCCN1CCN(c2ccccc2F)CC1)C1CCC(=O)N1C1CCCCC1` (stereo unspecified), the inhibition is 1.73% (inactive).
For the molecule `CCC1C(C#N)=C(SC)NC2=C1C(=O)CC(C)(C)C2` (stereo unspecified), the inhibition was 29.5% (inactive).
As for `COc1ccccc1N1CCN(c2nc3ccccc3n3nnnc23)CC1`, the figure is -4.06% (inactive); as for `O=C(Nc1ccc(S(=O)(=O)N2CCCCC2)cc1)c1cnccn1`, 13.5% (inactive); as for `CCCCCN(C(=O)NC(=O)Nc1ccccc1C)S(C)(=O)=O`, 18.8% (inactive).
With `O=C(CCOc1ccccc1)NCc1ccccc1`, the inhibition was 12.9% (inactive).
With `Cc1ccc(C)c(N2CCN(S(=O)(=O)c3ccc4c(c3)oc(=O)n4C)CC2)c1`, the inhibition was 3.29% (inactive).
Consider `Cc1nn(-c2ccccc2)c2c1C(=O)NC(=O)C(C)(C)C2`, for which the inhibition was 5.83% (inactive).
In the case of `CC(=O)NC(Cc1ccc(F)cc1)C(=O)O` (stereo unspecified), the inhibition is 10.5% (inactive).
Regarding `COC(=O)c1ccc(CN(c2ccccc2OC)S(=O)(=O)c2cccs2)o1`, the inhibition is -0.725% (inactive).
Take `CCCCCCn1c(CN2CCCC(C)C2)nc2c1c(=O)n(C)c(=O)n2C` (stereo unspecified): the inhibition is 8.35% (inactive).
As to `Clc1ccc(CSc2nnc([C@@H]3CCCN3)o2)cc1`, the inhibition was 13.7% (inactive).
In the case of `Cc1onc(-c2ccccc2Cl)c1C(=O)NCCn1ccc2ccccc21`, the inhibition was 7.02% (inactive).
Consider `CCOC(=O)c1ccc(N2C(=O)CC(N3CCC(C(=O)OCC)CC3)C2=O)cc1` (stereo unspecified), for which the inhibition was -0.58% (inactive).
Regarding `COC(=O)c1oc2ccc(Br)cc2c1NC(C)=O`, the inhibition was 11.8% (inactive).
On to `N#C/C=C\Oc1ccc(Cl)cc1N`, for which the inhibition is -1.31% (inactive).
The figure for `Cc1nc(Nc2ccc3c(c2)OCCO3)c2nnn(Cc3ccccc3Cl)c2n1` is 1.64% (inactive); for `Cc1ccc(C)c(N2CCN(C(=O)CCc3nc4ccccc4[nH]3)CC2)c1` it is 18.5% (inactive).
As to `O=C(NCc1cccnc1)c1cn(-c2ccccc2)nc1-c1cccs1`, the inhibition is 0.865% (inactive).
`O=C(NCc1ccc2c(c1)OCO2)C1CCCN(S(=O)(=O)c2cccs2)C1` (stereo unspecified): the inhibition was 7.05% (inactive).
`CC(C)OCCCNC(=O)C1CC(=O)N(C2CCCCCCC2)C1` (stereo unspecified): the inhibition was 16.3% (inactive).
Take `CCCCCn1c(SCCC(C)C)nc2c1c(=O)[nH]c(=O)n2C`: the inhibition is 4.81% (inactive).
As for `c1ccc(-n2ncc3c2ncn2c(C4CCCCC4)nnc32)cc1`, the figure is 14.3% (inactive); as for `CCCN1C2=C(C(=O)CCC2)C(c2ccc(O)c(Br)c2)C2=C1CCCC2=O`, 3.41% (inactive).
In the case of `COc1ccc(OC)c(Nc2nc(-c3ccc(O)c(O)c3)cs2)c1`, the inhibition is 15.1% (inactive).
On to `COc1ccc2c(Cl)c(-c3nnco3)sc2c1`, for which the inhibition is 9.28% (inactive).
Consider `COc1ccc(NC(=O)CCNC(=O)Cn2ccc3ccccc3c2=O)c(OC)c1`, for which the inhibition is 29.1% (inactive).
Take `CCOC(=O)c1[nH]c2ccc(C)cc2c1N=C(C)N(C)C`: the inhibition is 10.8% (inactive).
For `COC(=O)N1CN(C(=O)OC)CN(C(=O)OC)C1`, the inhibition is 4.11% (inactive).
In the case of `CSCCC(NC(=O)C1CCC(C)CC1)C(=O)NCc1ccco1` (stereo unspecified), the inhibition is 11.6% (inactive).
Regarding `O=C(CC1Nc2ccccc2NC1=O)Nc1ccccc1` (stereo unspecified), the inhibition was -0.205% (inactive).
As for `CCc1nnc(NC(=O)CSc2nnc(-c3ccncc3)n2Cc2ccccc2)s1`, the figure is 6.79% (inactive).
As for `Cc1ccc(-c2csc3nnc(SCC(=O)NCc4ccco4)n23)cc1`, the inhibition is 2.88% (inactive).
The figure for `Cc1ccn2cc(-c3nonc3C)cc2c1` is 17.2% (inactive).
Take `COc1ccc(-n2nnc3c(=O)n(CC(=O)N4CCC(Cc5ccccc5)CC4)cnc32)cc1`: the inhibition is 21.3% (inactive).
Take `CC1(C)SC2c3ccccc3C(=O)N2[C@@H]1C(=O)NCc1ccco1` (stereo partly specified): the inhibition was -5.49% (inactive).
Turning to `CCOC(=O)C(CCOc1cccc(CC)c1)C(=O)OCC`, the inhibition was 9.83% (inactive).
On to `COC(=O)C1=C(C)NC2=C(C(=O)c3ccccc32)C1c1ccc(-c2ccc(C(=O)O)cc2)o1` (stereo unspecified), for which the inhibition was 7.73% (inactive).
For `CCn1c(SCC(=O)Nc2nc3ccc(OC)cc3s2)nnc1-c1ccoc1C`, the inhibition is 4.77% (inactive).
As to `COc1ccc(-c2[nH]nc3c2C(c2ccncc2)C(C#N)=C(N)O3)cc1` (stereo unspecified), the inhibition is 0.015% (inactive).
Take `C/C(=N\O)C1(C)N(O)C(C)(C)C(c2ccc(Br)cc2)=[N+]1[O-]` (stereo unspecified): the inhibition is 0.945% (inactive).
Consider `CCOC(=O)c1ccc(NC(=O)CSc2nnc(COc3ccccc3OC)n2C)cc1`, for which the inhibition was 7.25% (inactive).
